Test [1] relates to Mus musculus. The test is described as follows: In vivo antinociceptive activity was determined by mouse abdominal irritant test (MAIT) in male pathogen free albino CD-1 mice. The format is functional, Abdomen. Details: concentration or dose not given beside the values. An outline of the steps: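 Mice were dosed orally by gavage at several doses, with vehicle controls. Acetylcholine bromide was given at 5.5 mg/kg ip at set intervals later, and writhing was observed. Percent antinociception was calculated per dose from responders per group. ED50 and 95% confidence limits came from Litchfield-Wilcoxon probit analysis with a chi-square linearity test.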

Test [2] concerns Rattus norvegicus. The test is described as follows: In vivo antinociceptive activity was determined using in Rat abdominal irritant test(RAIT) assay; IA=inactive. The note with it: Abdomen. The format is functional, organism-based.
Test [3] is filed under the species Rattus norvegicus. Briefly: QT interval was determined during cardiovascular test in normotensive male albino Long-Evans rat; delta QT. The format is functional, Heart.
For test [4], the system named is Mus musculus. Briefly: In vivo antinociceptive activity was determined by Mouse abdominal irritant test (MAIT)in male pathogen free albino CD-1 mice at 30 mg/kg. The format is functional. To be noted: Abdomen. In short, it runs like this:
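Compound or vehicle was given to mice by oral gavage at 30 mg/kg. After set intervals, acetylcholine bromide was injected at 5.5 mg/kg ip. Percent inhibition was the percentage of responders per group.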

Test [5] concerns Rattus norvegicus. The test is described as follows: In vivo antinociceptive activity was determined using in rat abdominal irritant test (RAIT) assay. The format is functional. The note with it: Abdomen.
For test [6], the species on record is Rattus norvegicus. The test is described as follows: QT interval was determined during cardiovascular test in normotensive male albino Long-Evans rat. The format is functional, Heart. Further details: concentration or dose not given beside the values.
Test [7] has as its target T1, Alpha-2C adrenergic receptor (Rattus norvegicus, UniProt P22086).
T1 sequence (P22086 whole entry): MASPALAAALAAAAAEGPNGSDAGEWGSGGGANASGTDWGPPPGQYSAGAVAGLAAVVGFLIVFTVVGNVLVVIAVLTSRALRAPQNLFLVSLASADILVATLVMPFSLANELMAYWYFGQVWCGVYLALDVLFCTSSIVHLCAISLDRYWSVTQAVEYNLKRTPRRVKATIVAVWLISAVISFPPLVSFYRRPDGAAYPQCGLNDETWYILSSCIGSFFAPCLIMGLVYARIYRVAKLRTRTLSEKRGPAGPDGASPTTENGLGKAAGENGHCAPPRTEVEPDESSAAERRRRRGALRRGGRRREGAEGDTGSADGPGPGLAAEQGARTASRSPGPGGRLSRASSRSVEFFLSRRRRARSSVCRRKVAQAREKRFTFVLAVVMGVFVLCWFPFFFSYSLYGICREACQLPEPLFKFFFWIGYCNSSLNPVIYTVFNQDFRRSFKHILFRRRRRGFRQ
Briefly: In vitro binding affinity against alpha-2C adrenergic receptor of male Wistar rat.

The species named for test [8] is Rattus norvegicus. The test is described as follows: QT interval was determined during cardiovascular test in normotensive male albino Long-Evans rat;delta QT. It counts as functional, Heart.
Test [9] addresses Adrenergic receptor alpha-2 (Rattus norvegicus) (UniProt P22086+P19328+P22909). The test is described as follows: compounds were tested for agonistic activity in Alpha2 Adrenoceptor in Rat abdominal irritant test (RAIT). The format is functional. The note with it: Abdomen.

Activity calls are given as the source filed them. The calls are words filed in the database; no cut-off is given here.

Adrenergic receptor alpha-2 (Rattus norvegicus), sequence (P19328 whole entry, looked up, one chain of several): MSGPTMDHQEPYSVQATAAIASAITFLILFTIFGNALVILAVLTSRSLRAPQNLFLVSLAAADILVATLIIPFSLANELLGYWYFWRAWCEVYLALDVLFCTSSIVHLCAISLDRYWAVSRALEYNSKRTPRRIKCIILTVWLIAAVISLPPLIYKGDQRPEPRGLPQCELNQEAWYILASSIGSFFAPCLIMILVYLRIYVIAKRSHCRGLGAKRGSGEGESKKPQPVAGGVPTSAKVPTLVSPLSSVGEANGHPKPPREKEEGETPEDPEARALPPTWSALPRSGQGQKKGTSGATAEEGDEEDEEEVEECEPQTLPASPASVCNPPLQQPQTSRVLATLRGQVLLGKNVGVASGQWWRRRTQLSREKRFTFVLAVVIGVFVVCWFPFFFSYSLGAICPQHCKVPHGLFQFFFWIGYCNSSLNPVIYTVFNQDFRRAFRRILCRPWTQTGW
Adrenergic receptor alpha-2 (Rattus norvegicus), sequence (P22909 whole entry, looked up, one chain of several): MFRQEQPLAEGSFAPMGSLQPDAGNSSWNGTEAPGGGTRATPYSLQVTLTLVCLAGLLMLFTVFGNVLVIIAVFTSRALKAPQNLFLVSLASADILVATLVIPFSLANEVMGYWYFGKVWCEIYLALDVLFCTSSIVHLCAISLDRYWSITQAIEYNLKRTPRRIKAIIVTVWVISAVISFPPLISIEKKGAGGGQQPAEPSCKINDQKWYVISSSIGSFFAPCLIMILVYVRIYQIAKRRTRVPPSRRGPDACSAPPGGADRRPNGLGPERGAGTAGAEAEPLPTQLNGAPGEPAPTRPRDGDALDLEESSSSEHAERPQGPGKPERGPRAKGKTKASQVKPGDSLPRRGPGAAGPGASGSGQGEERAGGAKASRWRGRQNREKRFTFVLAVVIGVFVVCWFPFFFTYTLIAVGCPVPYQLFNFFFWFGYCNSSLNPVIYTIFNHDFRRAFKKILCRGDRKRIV

In the test with Mus musculus [1], `CCC(c1c[nH]cn1)c1sccc1C.O=C(O)/C=C/C(=O)O` (stereo not given) returned an Inhibition of 100%. In addition, in the test on Rattus norvegicus [2], the IA entry was “inactive”.

As to `CC(c1c[nH]cn1)c1cscc1Br` (stereo not given), in the test listed under Rattus norvegicus [3], the Activity is reported as 20%.

As for `Cc1ccsc1Cc1c[nH]cn1.Cl`, in the test on Mus musculus [4], the inhibition in vivo at 30 mg/kg was 100%. The molecule further registered an Activity in the test filed under Rattus norvegicus [3] of 22%. This molecule also showed an ED50 in the test with Rattus norvegicus [5] of 0.87 mg/kg.

`Cc1cccc([C@H](C)c2c[nH]cn2)c1C` [DEXMEDETOMIDINE] displayed an ED50 in the test with Rattus norvegicus [5] of 0.12 mg/kg.

`c1csc(Cc2c[nH]cn2)c1`: the inhibition in vivo at 30 mg/kg in the test with Mus musculus [4] stood at 60%.

`Cc1ccsc1C1(c2c[nH]cn2)CC1.O=C(O)/C=C/C(=O)O` returned an Inhibition in the test on Mus musculus [1] of 40%.

Regarding `Cc1csc(Cc2c[nH]cn2)c1C.Cl`, testing at 30 mg/kg with Mus musculus [4] gave an inhibition in vivo of 100%. In the test on Rattus norvegicus [5], this molecule registered an ED50 of 4.7 mg/kg.

For `Cc1cscc1C(C)c1c[nH]cn1.O=C(O)/C=C/C(=O)O` (stereo not given), the Inhibition in the test on Mus musculus [1] is recorded as 100%. The same molecule yielded a 50% effective dose (ED50) in the test with Rattus norvegicus [5] of 0.27 mg/kg.

Take `COC(c1c[nH]cn1)c1cscc1Br.O=C(O)/C=C/C(=O)O` (stereo not given): in the test on Mus musculus [1], the Inhibition is listed as 100%. In the test on Rattus norvegicus [5], this molecule showed an ED50 of 3.6 mg/kg.

In the case of `Brc1ccsc1Cc1c[nH]cn1.Cl`, 30 mg/kg produced 100% inhibition in vivo in the test on Mus musculus [4]. In the test with Rattus norvegicus [5], the 50% effect level (ED50) was put at a dose of 2 mg/kg.

In the test with Mus musculus [1], `Cc1cc(Cc2c[nH]cn2)c(C)s1.O=C(O)/C=C/C(=O)O` returned an Inhibition of 100%. The same molecule showed an ED50 in the test on Rattus norvegicus [5] of 0.9 mg/kg.

In the test with Mus musculus [1], `Cl.c1nc(Cc2cc3c(s2)CCCC3)c[nH]1` yielded an Inhibition of 7%.

The molecule `Brc1csc(Cc2c[nH]cn2)c1Br.Cl` showed an Inhibition with Mus musculus [1] of 93%. Besides, in the test on Rattus norvegicus [5], it took a dose of 7.1 mg/kg to reach the 50% effect level (ED50).

Turning to `CC(c1c[nH]cn1)c1sccc1Br.Cl` (stereo not given), the Inhibition with Mus musculus [1] is reported as 100%. In addition, the median effective dose (ED50) in the test with Rattus norvegicus [5] came out at 0.97 mg/kg.

As for `Cc1cscc1Cc1c[nH]cn1.O=C(O)/C=C/C(=O)O`, in the test on Mus musculus [1], the Inhibition was found to be 100%. The same molecule gave an Activity in the test filed under Rattus norvegicus [6] of 34%. The median effective dose (ED50) in the test on Rattus norvegicus [5] came out at 0.35 mg/kg.

Turning to `Cc1sccc1C(C)c1c[nH]cn1.O=C(O)/C=C/C(=O)O` (stereo not given), the Inhibition with Mus musculus [1] is on record as 100%. The same molecule had an ED50 in the test with Rattus norvegicus [5] of 1.6 mg/kg.

On to `CCC(c1c[nH]cn1)c1cscc1C.O=C(O)/C=C/C(=O)O` (stereo not given), for which the Inhibition in the test on Mus musculus [1] is listed as 100%. In the test on Rattus norvegicus [5], the 50% effect level (ED50) was put at a dose of 2.6 mg/kg.

`Cc1sccc1Cc1c[nH]cn1.O=C(O)/C=C/C(=O)O` displayed an Inhibition with Mus musculus [1] of 100%. The molecule further returned an ED50 with Rattus norvegicus [5] of 0.89 mg/kg.

In the test on Mus musculus [1], `Brc1cscc1Cc1c[nH]cn1.O=C(O)/C=C/C(=O)O` displayed an Inhibition of 100%. Besides, the Activity in the test filed under Rattus norvegicus [6] was determined as 11%. Besides, in the test with Rattus norvegicus [5], it took a dose of 0.38 mg/kg to reach the 50% effect level (ED50).

For `CCc1cscc1C(C)c1c[nH]cn1.O=C(O)/C=C/C(=O)O` (stereo not given), the Inhibition with Mus musculus [1] is 100%. Further, in the test filed under Rattus norvegicus [6], the Activity is given as 32%. Besides, the ED50 in the test on Rattus norvegicus [5] worked out at 0.48 mg/kg.

Regarding `Cc1csc(C(C)c2c[nH]cn2)c1C` (stereo not given), the IA result in the test on Rattus norvegicus [2] is “inactive”.

In the test with Mus musculus [1], `CC(C)c1cc(Cc2c[nH]cn2)c(C(C)C)s1.O=C(O)/C=C/C(=O)O` returned an Inhibition of 40%.

With `CC(c1c[nH]cn1)c1scc(Br)c1Br.O=C(O)/C=C/C(=O)O` (stereo not given), the Inhibition in the test on Mus musculus [1] was determined as 80%.

The molecule `Cc1ccsc1C(C)c1c[nH]cn1` (single isomer, unassigned; (+)) gave an Activity in the test filed under Rattus norvegicus [3] of 24%. In the test on Rattus norvegicus [5], this molecule had a median effective dose (ED50) of 1.18 mg/kg.

`O=C(O)/C=C/C(=O)O.c1ccc2c(Cc3c[nH]cn3)csc2c1` displayed an Inhibition in the test on Mus musculus [1] of 0.441%. The 50% effective dose (ED50) in the test on Rattus norvegicus [5] was 0.44 mg/kg.

`CCc1cc(Cc2c[nH]cn2)c(CC)s1.O=C(O)/C=C/C(=O)O` registered an Inhibition with Mus musculus [1] of 100%. Moreover, in the test with Rattus norvegicus [5], the ED50 was determined as 0.31 mg/kg.

With `CC(c1c[nH]cn1)c1cscc1Br.O=C(O)/C=C/C(=O)O` (stereo not given), in the test on Mus musculus [1], the Inhibition came to 100%. It took a dose of 0.31 mg/kg to reach the 50% effect level in the test on Rattus norvegicus [5] (ED50).

Regarding `COC(c1c[nH]cn1)c1sccc1Br.O=C(O)/C=C/C(=O)O` (stereo not given), in the test with Mus musculus [1], the Inhibition is given as 53%.

Consider `Cc1ccc(Cc2c[nH]cn2)s1`, for which the inhibition in vivo at 30 mg/kg with Mus musculus [4] is 33%.

Regarding `Cl.c1ccc2sc(Cc3c[nH]cn3)cc2c1`, in the test with Mus musculus [1], the Inhibition is on record as 20%.

The molecule `O=C(O)/C=C/C(=O)O.c1nc(Cc2ccsc2)c[nH]1` yielded an Inhibition in the test on Mus musculus [1] of 100%. Further, in the test with Rattus norvegicus [5], the ED50 is 0.97 mg/kg.

Take `Brc1csc(Cc2c[nH]cn2)c1.Cl`: the affinity in test [7], expressed as Ki, was 1.4 nM. Besides, the Inhibition in the test with Mus musculus [1] came to 80%. This molecule had a 50% effective dose (ED50) with Rattus norvegicus [5] of 5.2 mg/kg.

In turn, `COC(c1c[nH]cn1)c1cscc1C.O=C(O)/C=C/C(=O)O` (stereo not given) yielded an Inhibition with Mus musculus [1] of 100%. For the same molecule, the ED50 in the test with Rattus norvegicus [5] worked out at 4.4 mg/kg.

As to `CCc1cscc1Cc1c[nH]cn1.O=C(O)/C=C/C(=O)O`, the Inhibition in the test with Mus musculus [1] was determined as 100%. This molecule also displayed an Activity in the test filed under Rattus norvegicus [6] of 48%. In the test on Rattus norvegicus [5], the 50% effect level (ED50) was put at a dose of 0.32 mg/kg.

For `Clc1cc(Cc2c[nH]cn2)c(Cl)s1.O=C(O)/C=C/C(=O)O`, the Inhibition in the test on Mus musculus [1] is 100%. For the same molecule, it took a dose of 3.2 mg/kg to reach the 50% effect level in the test on Rattus norvegicus [5] (ED50).

Consider `Cc1ccsc1C(C)c1c[nH]cn1.Cl` (stereo not given), for which, in the test on Mus musculus [1], the Inhibition was found to be 100%. In the test on Rattus norvegicus [5], this molecule displayed an ED50 of 2.2 mg/kg.

In turn, `CCc1sccc1Cc1c[nH]cn1.O=C(O)/C=C/C(=O)O` yielded an Inhibition in the test with Mus musculus [1] of 100%. For the same molecule, the Activity in the test listed under Rattus norvegicus [6] turned out to be 28%. In the test on Rattus norvegicus [5], this molecule had an ED50 of 0.27 mg/kg.

In the test with Mus musculus [1], `Cc1csc(C)c1Cc1c[nH]cn1.O=C(O)/C=C/C(=O)O` registered an Inhibition of 100%.

For `CC(c1c[nH]cn1)c1sccc1Br` (stereo not given), the Activity in the test filed under Rattus norvegicus [8] was found to be 23%. In the test on Rattus norvegicus [5], this molecule came in with an ED50 of 0.97 mg/kg.

As to `Brc1sccc1Cc1c[nH]cn1.O=C(O)/C=C/C(=O)O`, the Inhibition in the test with Mus musculus [1] is reported as 100%. The median effective dose (ED50) in test [9] amounted to 1.1 mg/kg.

One may read the Inhibition as the percentage by which the read-out fell short of the control. The term inhibition in vivo denotes the change of the read-out against control, counted positive when it falls. By ED50 is commonly meant the dose that gives a 50% effect, or the effect in half of the subjects. Broadly, the Ki is a dissociation constant, usually derived from enzyme kinetics or from competition with a known ligand.

The record behind these values is ChEMBL document CHEMBL1134368, “Alpha(2) adrenoceptor agonists as potential analgesic agents. 3. Imidazolylmethylthiophenes” (J Med Chem, 2001).
